ChEMBL document CHEMBL4480455, “Anti-inflammatory Property of Imperatorin on Alveolar Macrophages and Inflammatory Lung Injury” (J Nat Prod, 2019)
Active and inactive are the calls of the source. The rule behind the calls is not given here.

Assays:
[1] = species: Mus musculus; assay: Antiinflammatory activity in mouse MHS cells assessed as reduction in zymosan-induced PGE2 production at 1.5 to 15 ug/ml preincubated for 30 mins followed by zymosan challenge and measured after 6 to 24 hrs by ELISA; format: functional, cell-based
Procedure, shortened: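 MH-S cells pretreated for 30 min, then given zymosan 10 μg/mL for 24 h. Supernatant PGE2 measured by competitive ELISA: acetylcholinesterase tracer plus monoclonal antibody, 4 °C for 18 h, Ellman's reagent development, absorbance at 405 nm. Mean ± SD, n≥3.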

[2] = system: Mus musculus; assay: Antiinflammatory activity in zymosan induced C57BL/6 mouse model of lung injury assessed as reduction in hypertrophic smooth muscle cells at 4 mg/kg, ip pretreated for 3 days followed by zymosan challenge and measured after 24 hrs by H and E staining based microscopic analysis; format: functional, organism-based
Procedure, shortened: (§1)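 Male C57BL/6 mice dosed i.p. for 3 days, then given zymosan (4 mg/kg, i.t.) or saline. Lungs harvested 24 h later. Right lung fixed in 10% formalin, embedded in paraffin, cut into 5 μm sections, stained with H&E or Masson's trichrome and examined by microscopy. Collagen also measured by hydroxyproline assay on lung lysates. Mean ± SD, n≥4.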

[3] = Effect on COX2 protein expression in mouse MHS cells at 15 ug/ml after 30 mins by Western blotting analysis relative to tubulin (reference value: 1); format: ADME, cell-based; settings: 0.5 h
[4] = molecular target: T1, I-kappa-B kinase (Mus musculus) (UniProt Q60680+O88351+O88522); assay: Inhibition of zymosan-induced IKK phosphorylation in mouse MHS cells assessed as phosphorylated IKK level at 15 ug/ml by Western blot analysis relative to tubulin (reference value: 1.8); format: cell-based
Procedure, shortened: (§2)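 MH-S cells pretreated, then stimulated with zymosan 10 μg/mL. Phospho-JAK1 (Y1022/1023), phospho-STAT3 (Y705) and phospho-IKKα/β detected by Western blot against total protein and tubulin. Zymosan time course 1–30 min for JAK1/STAT3 and 1–60 min for IKK. Normalized to control; mean ± SD, n≥3.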

[5] = system: Mus musculus; assay: Antiinflammatory activity in zymosan induced C57BL/6 mouse model of lung injury assessed as reduction in total protein level in BALF at 4 mg/kg, ip pretreated for 3 days followed by zymosan challenge and measured after 24 hrs; format: functional, organism-based
Procedure, shortened: (§3)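 Male C57BL/6 mice, 25–30 g. Dosed i.p. daily for 3 days, then zymosan 4 mg/kg in 40 μL saline given by intratracheal instillation. After 24 h, BALF collected with five 0.2 mL PBS washes and centrifuged. Supernatant assayed for PGE2 and total protein. Cells counted by hemocytometer, and ≥300 cells on stained smears scored for differential counts. Left lung weighed, dried at 48 °C for 48 h, reweighed for wet/dry ratio.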

[6] = molecular target: Signal transducer and activator of transcription 3 (Mus musculus) (UniProt P42227); assay: Inhibition of zymosan-induced STAT3 phosphorylation in mouse MHS cells preincubated for 30 mins followed by zymosan challenge and measured after 6 to 24 hrs by Western blot analysis; format: cell-based
[7] = molecular target: Tyrosine-protein kinase JAK1 (Mus musculus) (UniProt P52332); assay: Effect on JAK1 phosphorylation in mouse MHS cells assessed as phosphorylated JAK1 level at 15 ug/ml by Western blot analysis relative to tubulin (reference value: 1); format: cell-based
[8] = species: Mus musculus; assay: Antiinflammatory activity in mouse MHS cells assessed as reduction in zymosan-induced TNFalpha protein expression at 1.5 to 15 ug/ml preincubated for 30 mins followed by zymosan challenge and measured after 6 to 24 hrs; format: functional, cell-based
Procedure, shortened: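 MH-S cells pretreated for 30 min, then given zymosan 10 μg/mL for 24 h. IL-6 and TNFα protein in culture supernatant assessed by cytokine array. Values normalized to control; mean ± SD, n≥3.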

[9] = Effect on nitrite level in mouse MHS cells at 1.5 to 15 ug/ml after 30 mins by Griess assay; format: ADME, cell-based; settings: 0.5 h
[10] = molecular target: Tyrosine-protein kinase JAK1 (Mus musculus) (UniProt P52332); assay: Inhibition of zymosan-induced JAK1 phosphorylation in mouse MHS cells assessed as phosphorylated JAK1 level at 15 ug/ml by Western blot analysis relative to tubulin (reference value: 2.2); format: cell-based; procedure, shortened: as §2
[11] = species: Mus musculus; assay: Antiinflammatory activity in mouse MHS cells assessed as reduction in zymosan-induced COX2 protein expression preincubated for 30 mins followed by zymosan challenge and measured after 6 to 24 hrs by Western blotting analysis; format: functional, cell-based
[12] = species: Mus musculus; assay: Antiinflammatory activity in mouse MHS cells assessed as reduction in zymosan-induced COX2 mRNA expression preincubated for 30 mins followed by zymosan challenge and measured after 6 to 24 hrs by TRIzol reagent based qRT-PCR analysis; format: functional, cell-based
Procedure, shortened: (§4)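 MH-S alveolar macrophages grown in RPMI 1640 with 10% FBS at 37 °C and 5% CO2. Cells pretreated for 30 min, then given zymosan 10 μg/mL for 6 h. mRNA measured by SYBR Green real-time PCR (95 °C 10 min; 42 cycles of 95 °C 10 s, 60 °C 60 s) with actin as reference. Normalized to control; mean ± SD, n≥3.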

[13] = molecular target: Tyrosine-protein kinase JAK1 (Mus musculus) (UniProt P52332); assay: Inhibition of zymosan-induced JAK1 phosphorylation in mouse MHS cells preincubated for 30 mins followed by zymosan challenge and measured after 6 to 24 hrs by Western blot analysis; format: cell-based
[14] = system: Mus musculus; assay: Antiinflammatory activity in zymosan induced C57BL/6 mouse model of lung injury assessed as reduction in subepithelial collagen deposition/fibrosis at 4 mg/kg, ip pretreated for 3 days followed by zymosan challenge and measured after 24 hrs by Masson's trichrome staining based microscopic analysis; format: functional, organism-based; procedure, shortened: as §1
[15] = species: Mus musculus; assay: Antiinflammatory activity in mouse MHS cells assessed as reduction in zymosan-induced IL-6 mRNA expression preincubated for 30 mins followed by zymosan challenge and measured after 6 to 24 hrs by TRIzol reagent based qRT-PCR analysis; format: functional, cell-based; procedure, shortened: as §4
[16] = Cytotoxicity against zymosan-induced mouse MHS cells assessed as effect on cell viability at 1.5 to 15 ug/ml preincubated for 30 mins followed by zymosan challenge and measured after 6 to 24 hrs by sulforhodamine B assay; format: cell-based
Procedure, shortened: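 MH-S cells exposed to test agent and zymosan (10 μg/mL). Viability by sulforhodamine B: fixed in 10% trichloroacetic acid, stained 30 min with 0.4% (w/v) SRB, dissolved in 10 mM Tris, read at OD 515 nm. Mean ± SD, n≥3.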

[17] = system: Mus musculus; assay: Antiinflammatory activity in zymosan induced C57BL/6 mouse model of lung injury assessed as reduction in immune cell infiltration in BALF at 4 mg/kg, ip pretreated for 3 days followed by zymosan challenge and measured after 24 hrs by Diff-Quick staining based assay; format: functional, organism-based; procedure, shortened: as §3
[18] = species: Mus musculus; assay: Antiinflammatory activity in mouse MHS cells assessed as reduction in zymosan-induced iNOS protein expression preincubated for 30 mins followed by zymosan challenge and measured after 6 to 24 hrs by Western blotting analysis; format: functional, cell-based
[19] = Antiinflammatory activity in mouse MHS cells assessed as reduction in zymosan-induced iNOS protein expression at 1.5 ug/ml preincubated for 30 mins followed by zymosan challenge and measured after 6 to 24 hrs by Western blotting analysis relative to control (reference value: 2.93 +/- 0.84); format: functional
[20] = molecular target: T1, I-kappa-B kinase (Mus musculus); assay: Effect on IKK phosphorylation in mouse MHS cells assessed as phosphorylated IKK level at 15 ug/ml by Western blot analysis relative to tubulin (reference value: 1); format: cell-based
[21] = system: Mus musculus; assay: Antiinflammatory activity in zymosan induced C57BL/6 mouse model of lung injury assessed as reduction in immune cell infiltration at 4 mg/kg, ip pretreated for 3 days followed by zymosan challenge and measured after 24 hrs by H and E staining based microscopic analysis; format: functional, organism-based; procedure, shortened: as §1

Tyrosine-protein kinase JAK1 (Mus musculus), sequence (P52332 whole entry): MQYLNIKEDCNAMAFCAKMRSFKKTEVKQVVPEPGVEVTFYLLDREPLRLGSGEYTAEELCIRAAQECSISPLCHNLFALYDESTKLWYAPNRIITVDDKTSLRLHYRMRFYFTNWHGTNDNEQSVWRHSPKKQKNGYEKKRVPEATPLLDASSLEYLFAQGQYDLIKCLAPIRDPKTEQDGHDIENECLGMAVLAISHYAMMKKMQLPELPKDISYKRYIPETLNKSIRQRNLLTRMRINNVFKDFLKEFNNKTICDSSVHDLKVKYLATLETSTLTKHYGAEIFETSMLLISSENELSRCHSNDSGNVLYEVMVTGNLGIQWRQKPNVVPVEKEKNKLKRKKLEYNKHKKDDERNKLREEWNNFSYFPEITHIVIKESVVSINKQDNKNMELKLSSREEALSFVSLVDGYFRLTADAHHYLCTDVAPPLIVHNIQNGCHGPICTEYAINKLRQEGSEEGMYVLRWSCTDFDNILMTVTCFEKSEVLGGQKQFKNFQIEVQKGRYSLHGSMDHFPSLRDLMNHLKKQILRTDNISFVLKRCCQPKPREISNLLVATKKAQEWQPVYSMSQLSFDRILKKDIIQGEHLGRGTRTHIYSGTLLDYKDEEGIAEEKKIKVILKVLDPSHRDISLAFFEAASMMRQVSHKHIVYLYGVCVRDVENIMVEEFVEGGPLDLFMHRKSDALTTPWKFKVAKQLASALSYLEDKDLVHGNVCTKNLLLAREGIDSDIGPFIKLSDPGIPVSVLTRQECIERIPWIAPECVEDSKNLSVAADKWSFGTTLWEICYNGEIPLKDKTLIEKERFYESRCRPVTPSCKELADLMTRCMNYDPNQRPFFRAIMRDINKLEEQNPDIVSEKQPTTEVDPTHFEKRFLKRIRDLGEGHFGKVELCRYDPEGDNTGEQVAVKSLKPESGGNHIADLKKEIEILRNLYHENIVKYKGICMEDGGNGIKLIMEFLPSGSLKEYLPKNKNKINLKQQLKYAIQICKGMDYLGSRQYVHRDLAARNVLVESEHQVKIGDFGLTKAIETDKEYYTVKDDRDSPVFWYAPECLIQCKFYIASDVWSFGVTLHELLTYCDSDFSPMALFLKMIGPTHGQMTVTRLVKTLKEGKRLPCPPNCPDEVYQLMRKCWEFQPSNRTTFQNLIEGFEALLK
Signal transducer and activator of transcription 3 (Mus musculus), sequence (P42227 whole entry): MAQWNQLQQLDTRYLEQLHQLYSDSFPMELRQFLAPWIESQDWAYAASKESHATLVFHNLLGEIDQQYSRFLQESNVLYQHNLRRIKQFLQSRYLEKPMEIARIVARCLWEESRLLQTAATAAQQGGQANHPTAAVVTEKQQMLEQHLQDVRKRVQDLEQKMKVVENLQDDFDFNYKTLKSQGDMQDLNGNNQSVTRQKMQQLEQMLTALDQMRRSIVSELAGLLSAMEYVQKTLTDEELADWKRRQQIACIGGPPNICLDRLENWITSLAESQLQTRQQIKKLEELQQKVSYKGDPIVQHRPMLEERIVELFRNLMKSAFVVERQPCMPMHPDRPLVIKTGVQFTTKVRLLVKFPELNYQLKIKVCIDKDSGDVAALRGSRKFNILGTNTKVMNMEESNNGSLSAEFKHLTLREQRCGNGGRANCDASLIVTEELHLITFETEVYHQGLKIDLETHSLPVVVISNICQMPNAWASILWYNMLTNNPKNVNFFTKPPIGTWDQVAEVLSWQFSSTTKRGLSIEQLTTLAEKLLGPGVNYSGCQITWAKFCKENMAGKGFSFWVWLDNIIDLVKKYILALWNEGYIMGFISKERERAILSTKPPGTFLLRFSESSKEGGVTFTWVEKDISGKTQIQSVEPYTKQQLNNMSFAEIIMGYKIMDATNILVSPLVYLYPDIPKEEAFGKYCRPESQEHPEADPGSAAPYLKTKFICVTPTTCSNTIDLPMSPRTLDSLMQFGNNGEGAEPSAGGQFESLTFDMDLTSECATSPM

CC(C)=CCOc1c2occc2cc2ccc(=O)oc12 [PENTOSALEN]
Activity [1]: Active
Activity [2]: Active
fold change (FC) [3]: 0.7
fold change (FC) [4]: 1
Activity [5]: Active
inhibition [6]: Dose-dependent effect
fold change (FC) [7]: 1.2
Activity [8]: Active
Activity [9]: Non-Toxic
fold change (FC) [10]: 1.3
Activity [11]: Dose-dependent effect
Activity [12]: Dose-dependent effect
inhibition [13]: Dose-dependent effect
Activity [14]: Active
Activity [15]: Dose-dependent effect
Activity [16]: Non-Toxic
Activity [17]: Active
Activity [18]: Dose-dependent effect
fold change (FC) [19]: 2.5
fold change (FC) [20]: 1
Activity [21]: Active
